Data reported in ChEMBL document CHEMBL1129387, “Synthesis and biological activity of 1 alpha, 25-dihydroxy-18-norvitamin D3 and 1 alpha, 25-dihydroxy-18,19-dinorvitamin D3” (1996).
Where “and” joins values, the source holds several entries; their conditions need not be identical. Identical values can stand only once.

Assays:
Rattus norvegicus [1] = species: Rattus norvegicus; test: Intestinal Calcium Transport mobilization response of Vitamin D-Deficient Rats on a low-calcium diet(amount 500 pmol); format: functional
Method in brief: (§1)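 Vitamin D-deficient weanling male rats kept on a 0.02% Ca diet. Compound given intraperitoneally daily for 7 days in 0.1 mL of 95:5 propylene glycol/ethanol; controls got vehicle. Killed 24 h after the last dose. Intestinal Ca transport by everted sac (proximal 10 cm), reported as S/M ratio. At least 5 rats/group; mean ± SEM; Student's t-test.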

Rattus norvegicus [2] = species: Rattus norvegicus; test: Support of Intestinal Calcium Transport mobilization response of Vitamin D-Deficient Rats on a low-calcium diet(amount 1300 pmol); format: functional; method in brief: as §1
Rattus norvegicus [3] = species: Rattus norvegicus; test: Support of Intestinal Calcium Transport mobilization response of Vitamin D-Deficient Rats on a low-calcium diet(amount 650 pmol); format: functional; method in brief: as §1
Rattus norvegicus [4] = test: Intestinal Calcium Transport mobilization response of Vitamin D-Deficient Rats to a single Intravenous Injection amount 260 pmol); format: functional
Method in brief: (§2)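 Vitamin D-deficient weanling male rats, 3 weeks on a 0.47% Ca diet then 1 week on 0.02% Ca. A single intravenous dose was given in 0.1 mL of 95:5 propylene glycol/ethanol, with vehicle controls. After 24 h, the proximal 10 cm of intestine was taken for everted-sac calcium transport, expressed as serosal:mucosal (S/M) Ca ratio. At least 5 rats/group; mean ± SEM.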

Rattus norvegicus [5] = test: Bone Calcium mobilization response of Vitamin D-Deficient Rats to a single Intravenous Injection (amount 260 pmol); format: functional, organism-based
Method in brief: (§3)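 Vitamin D-deficient weanling male rats, 3 weeks on a 0.47% Ca diet then 1 week on 0.02% Ca. A single intravenous dose was given in 0.1 mL of 95:5 propylene glycol/ethanol, with vehicle controls. Serum calcium was measured by automatic titrator 24 h after dosing. The rise in serum Ca on the low-Ca diet is taken as bone calcium mobilization. At least 5 rats/group; mean ± SEM.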

Rattus norvegicus [6] = species: Rattus norvegicus; test: Support of Serum Calcium Transport mobilization response of Vitamin D-Deficient Rats on a low-calcium diet(amount 1300 pmol); format: functional, organism-based
Method in brief: (§4)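 Weanling male rats deficient in vitamin D, held on a low-calcium (0.02% Ca) diet, dosed intraperitoneally each day for 7 days in 0.1 mL of 95:5 propylene glycol/ethanol, with vehicle controls. Serum calcium was measured by automatic titrator 24 h after the last dose as the index of bone calcium mobilization. At least 5 rats/group; mean ± SEM; Student's t-test.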

Rattus norvegicus [7] = species: Rattus norvegicus; test: Support of Serum Calcium Transport mobilization response of Vitamin D-Deficient Rats on a low-calcium diet(amount 650 pmol); format: functional, organism-based; method in brief: as §4
Rattus norvegicus [8] = species: Rattus norvegicus; test: Serum Calcium Transport mobilization response of Vitamin D-Deficient Rats on a low-calcium diet(amount 500 pmol); format: functional, organism-based; method in brief: as §4
Rattus norvegicus [9] = species: Rattus norvegicus; test: Support of Intestinal Calcium Transport mobilization response of Vitamin D-Deficient Rats on a low-calcium diet(amount 130 pmol); format: functional; method in brief: as §1
Rattus norvegicus [10] = species: Rattus norvegicus; test: Support of Intestinal Calcium Transport mobilization response of Vitamin D-Deficient Rats on a low-calcium diet(amount 260 pmol); format: functional; method in brief: as §1
Rattus norvegicus [11] = test: Intestinal Calcium Transport mobilization response of Vitamin D-Deficient Rats to a single Intravenous Injection of D3 (amount 260 pmol); format: functional; method in brief: as §2
Rattus norvegicus [12] = test: Bone Calcium mobilization response of Vitamin D-Deficient Rats to a single Intravenous Injection of (amount 260 pmol); format: functional, organism-based; method in brief: as §3
Rattus norvegicus [13] = species: Rattus norvegicus; test: Support of Serum Calcium Transport mobilization response of Vitamin D-Deficient Rats on a low-calcium diet(amount 130 pmol); format: functional, organism-based; method in brief: as §4
Rattus norvegicus [14] = species: Rattus norvegicus; test: Support of Serum Calcium Transport mobilization response of Vitamin D-Deficient Rats on a low-calcium diet(amount 260 pmol); format: functional, organism-based; method in brief: as §4
Rattus norvegicus [15] = species: Rattus norvegicus; test: Support of Intestinal Calcium Transport mobilization response of Vitamin D-Deficient Rats on a low-calcium diet(amount 500 pmol); format: functional; method in brief: as §1
Rattus norvegicus [16] = species: Rattus norvegicus; test: Support of Intestinal Calcium Transport mobilization response of Vitamin D-Deficient Rats on a low-calcium diet(amount 1000 pmol); format: functional; method in brief: as §1
Rattus norvegicus [17] = species: Rattus norvegicus; test: Support of Serum Calcium Transport mobilization response of Vitamin D-Deficient Rats on a low-calcium diet(amount 1000 pmol); format: functional, organism-based; method in brief: as §4
Rattus norvegicus [18] = species: Rattus norvegicus; test: Support of Serum Calcium Transport mobilization response of Vitamin D-Deficient Rats on a low-calcium diet(amount 500 pmol); format: functional, organism-based; method in brief: as §4

SMILES	Ca2+ transport (Rattus norvegicus [1])	Ca2+ transport (Rattus norvegicus [2])	Ca2+ transport (Rattus norvegicus [3])	Ca2+ transport (Rattus norvegicus [4])	Serum Ca2+ (Rattus norvegicus [5])	Serum Ca2+ (Rattus norvegicus [6])	Serum Ca2+ (Rattus norvegicus [7])	Serum Ca2+ (Rattus norvegicus [8])	Ca2+ transport (Rattus norvegicus [9])	Ca2+ transport (Rattus norvegicus [10])	Ca2+ transport (Rattus norvegicus [11])	Serum Ca2+ (Rattus norvegicus [12])	Serum Ca2+ (Rattus norvegicus [13])	Serum Ca2+ (Rattus norvegicus [14])	Ca2+ transport (Rattus norvegicus [15])	Ca2+ transport (Rattus norvegicus [16])	Serum Ca2+ (Rattus norvegicus [17])	Serum Ca2+ (Rattus norvegicus [18])
C=C1/C(=C\C=C2/CCC[C@@H]3C([C@H](C)CCCC(C)(C)O)CC[C@@H]23)C[C@@H](O)C[C@@H]1O (some centres undefined)	4.1	5.5	5.4	3.9	4.4	5.6	5.2	5.1										
C=C1/C(=C\C=C2/CCC[C@]3(C)[C@@H]([C@H](C)CCCC(C)(C)O)CC[C@@H]23)C[C@@H](O)C[C@@H]1O [CALCITRIOL]	5.7							5.5	6.8	7.6	5	4.8	5.8	5.4 and 7.1				
C[C@H](CCCC(C)(C)O)C1CC[C@H]2/C(=C/C=C3C[C@@H](O)C[C@H](O)C3)CCC[C@H]12 (some centres undefined)									3.7	4.8			4.8	4.9	6.2	6.9	5.5	5.6
